Results pooled from the literature.
Protocols differ between the studies behind these lines.

SMILES | method | sample | time | logP
CC(=O)NCN1N=C(C)C(=NNn2c(-c3ccccc3)nc3ccccc3c2=O)C1=O | – | – | – | 2.24
N#Cc1[nH]nnc1-c1cccc(-c2cc(F)cc(C(F)(F)F)c2)c1 | potentiometric | – | – | 5.2
O=C1NN=C(N=Cc2ccccc2)C1=NNn1c(-c2ccccc2)nc2ccccc2c1=O | – | – | – | 3.39
CNCc1cc(-c2ccccc2F)n(S(=O)(=O)c2cccnc2)c1 | – | – | – | 2.74
CC1=NN(CNc2c(O)c(S(=O)(=O)O)cc3ccccc23)C(=O)C1=NNn1c(-c2ccccc2)nc2ccccc2c1=O | – | – | – | 5.01
CC(=O)N1N=C(c2cccc(O)c2)CC1c1ccc(Cl)cc1 (stereo not shown) | potentiometric | – | – | 2.98
CS(=O)(=O)N1CCN(Cc2cc3nc(-c4cccc5[nH]ncc45)nc(N4CCOCC4)c3s2)CC1 | – | – | – | 3.22
C=C[C@H]1C[N@@]2CC[C@H]1C[C@@H]2[C@@H](O)c1ccnc2ccc(OC)cc12 | – | water | – | 2.84
CC1=NN(CNc2ccccc2[N+](=O)[O-])C(=O)C1=NNn1c(-c2ccccc2)nc2ccccc2c1=O | – | – | – | 5.08
CNC(=O)c1ccccc1Sc1ccc2c(/C=C/c3ccccn3)n[nH]c2c1 | – | – | – | 3.1
O=c1[nH]cc(F)c(=O)[nH]1 | shake flask | water | 24 h | -0.46
CC(=O)c1ccccc1 | – | water | 1 h | 1.51
CC1=NN(CNC(=O)c2ccccc2)C(=O)C1=NNn1c(-c2ccccc2)nc2ccccc2c1=O | – | – | – | 4.09
O=C(O)CCCNC(=O)c1ccc(O)c2ncccc12 | – | – | – | 0.71
CCCCC1=NC2(CCCC2)C(=O)N1Cc1ccc(-c2ccccc2S(=O)(=O)Nc2noc(C)c2C)c(COCC)c1 | – | – | – | 4.26
N#Cc1[nH]nnc1-c1cc(Cl)cc(/C=C/c2cccc(C(F)(F)F)c2)c1 | potentiometric | – | – | 5.4
